NR1D1 modulator – Rev-erb alpha (human) modulation; Rev-erbα–FITC-DNA binding, fluorescence polarization, 90 min; activity, % at 10 µM; 370,000 tested, 0.79% active;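 active = activity above about 14%, limit read from the data; passing the limit was not always enough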
Target sequence (P20393 whole entry, looked up): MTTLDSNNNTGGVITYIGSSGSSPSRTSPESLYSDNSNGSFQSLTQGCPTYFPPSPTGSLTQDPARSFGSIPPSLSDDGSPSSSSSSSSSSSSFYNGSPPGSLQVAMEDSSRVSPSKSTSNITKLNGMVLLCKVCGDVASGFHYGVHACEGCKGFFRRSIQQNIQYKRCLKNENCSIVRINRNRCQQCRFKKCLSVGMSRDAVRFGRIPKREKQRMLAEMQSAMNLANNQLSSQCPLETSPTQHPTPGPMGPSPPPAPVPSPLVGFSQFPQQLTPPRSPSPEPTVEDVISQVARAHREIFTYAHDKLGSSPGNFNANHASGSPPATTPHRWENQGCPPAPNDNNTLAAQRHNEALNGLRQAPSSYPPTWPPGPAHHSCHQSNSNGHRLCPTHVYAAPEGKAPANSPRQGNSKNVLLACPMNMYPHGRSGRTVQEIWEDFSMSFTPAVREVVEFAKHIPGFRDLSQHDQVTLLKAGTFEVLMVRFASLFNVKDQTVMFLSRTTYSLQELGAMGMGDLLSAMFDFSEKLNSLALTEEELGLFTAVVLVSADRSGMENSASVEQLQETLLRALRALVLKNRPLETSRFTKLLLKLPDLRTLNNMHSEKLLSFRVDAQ
PG9 Ab binder – PG9 antibody binding by small molecule; TR-FRET gp120-PG9 antibody binding; inhibition, % at 6.7 µM; 360,000 tested, 0.43% active; AID 624416; in the data active = inhibition above about 8.5%
NR2E3 ag-1 – human photoreceptor-specific nuclear receptor agonism; Q9Y5X4; CHO-S Gal4-NCOR/VP16-NR2E3 two-hybrid, luciferase; inhibition of corepressor binding, % at 3.98 µM; 360,000 tested, 0.35% active;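 active = inhibition above the mean of all tested compounds plus 3 SD, cut at about 70% in these data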;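 note: higher means lower luciferase signal from less NR2E3 corepressor binding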
GalR3 antag – human GalR3 antagonism; 360,000 tested, 0.44% active; HEK293 GalR3-CNG cAMP membrane potential fluorescence; galR3 body fused to GalR1 C-terminus; inhibition, % at 3 µM;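 active = inhibition above the screen-wide average plus 3 SD, cut at about 13% in these data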;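 note: forskolin and galanin both at EC90 stimulate the cells; cAMP rise reported by CNG channel membrane potential dye signal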
NR2E3 ag-2 – agonists of human nuclear receptor NR2E3; Q9Y5X4; 320,000 tested, 0.12% active; AID 2300; GST-NR2E3/biotin-RetCOR TR-FRET, 1536-well; inhibition of corepressor binding, % at 4.78 µM;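 active = percent inhibition above the cutoff of mean plus 3 SD of all tested compounds, set per screening campaign, cut at about 20% in these data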
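Test system – NR2E3–RetCOR corepressor complex · Quantity – NR2E3 fusion 1.35 nM · Buffer or medium – Tris pH 7.5 · Incubation – Compound–protein incubation for 5 h at 4 °C · Technique – TR-FRET, Eu(K)-anti-GST donor, streptavidin-D2 acceptor, ex 340, em 617/671 nm · Evaluation – percent inhibition of 671/617 nm emission ratio versus biotin and DMSO controls · Plate – 1536-well format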
NR1D1 mod conf – Rev-erb alpha (human) modulation, hit confirmation. AID 1259319. activation, % at 25 µM. 3,000 tested, 61% active. shares compounds with NR1D1 modulator. Rev-erb alpha FITC-DNA binding, fluorescence polarization, 90 min;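 active = activation at or above a set limit, or at least 3 SD above the negative control mean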
RORg DNA counter – RORgamma DNA-binding activity, dose-response counter-screen. shares compounds with NR1D1 modulator. purified RORgamma protein-FITC-DNA binding, fluorescence polarization. IC50, µM. 910 tested, 8% active. AID 1259320;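 active = Compounds whose fitted half-maximal concentration for disrupting protein-DNA binding is below 10 micromolar; the record names Rev-erb in its text, so the target is in doubt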
Of the large screens only hits and unclear results are named; the others gave an inactive call (follow-up assays come after a bar, where shown). Rows were chosen to be rich in hits. Some 1.8% of all compounds tested hit in one or more screens of this group.

NS(=O)(=O)c1ccc(CCNC(=O)c2ccc3c(c2)N(Cc2ccccc2)CCS3)cc1	NR1D1 modulator 39.3 | NR1D1 mod conf inactive
CCCc1nc2sc3c(=O)n(N)cnc3c2c2c1CCCC2	NR1D1 modulator 37 | NR1D1 mod conf inactive
COc1cccc(-c2nnc(SCC(=O)OC(C)C)n2-c2ccc(Cl)cc2)c1	none (no result: PG9 Ab binder, NR2E3 ag-1, GalR3 antag, NR2E3 ag-2)
CCN1C(=O)CSC1=NC1C2CC3CC(C2)CC1C3 (stereo unspecified)	NR1D1 modulator 42.0 | NR1D1 mod conf 47.5 | RORg DNA counter inactive
COc1ccc(CCn2c(-c3ccc(F)cc3)nc3c(c(=O)c4ccccc4n3C)c2=O)cc1OC	NR1D1 modulator 41 | NR1D1 mod conf inactive
CCCSc1nc(SCC(=O)NCc2ccccc2)c2c3c(sc2n1)COC(C)(CC)C3 (stereo unspecified)	NR1D1 modulator 77 | NR1D1 mod conf 78 | RORg DNA counter inactive
CCOc1cc(/C=C2\NC(=O)NC2=O)cc([N+](=O)[O-])c1O	NR1D1 modulator 19 | NR1D1 mod conf inactive
COc1ccc(S[C@]2(C(=O)N3CCN(c4ncccn4)CC3)CC(=O)N(c3ccc(Cl)cc3)[C@@H]2c2ccc(OC)cc2)cc1	none (no result: PG9 Ab binder, NR2E3 ag-1, GalR3 antag, NR2E3 ag-2)
COc1ccc(OC)c(S(=O)(=O)N(CC(=O)NC2CCC(C)CC2)c2cc(C)cc(C)c2)c1 (stereo unspecified)	none (no result: PG9 Ab binder, NR2E3 ag-1, GalR3 antag, NR2E3 ag-2)
N#Cc1ccccc1N1CCN(C(=O)C2CCN(c3ncnc4c3sc3cccc(F)c34)CC2)CC1	NR1D1 modulator 49 (no result: PG9 Ab binder, NR2E3 ag-1, GalR3 antag, NR2E3 ag-2) | NR1D1 mod conf 34 | RORg DNA counter inactive
CCCN(CCC)Cc1c(C(=O)N/N=C/c2ccc(C)o2)nnn1-c1nonc1N	NR1D1 modulator 31 | NR1D1 mod conf inactive
O=C(NCCc1cn2ccccc2n1)c1ccccc1F	none
CCOC(=O)C1Nc2c(F)cc(C)cc2C2c3ccccc3CC12 (stereo unspecified)	NR1D1 modulator 109 | NR1D1 mod conf 44
NC(=NCCc1c[nH]c2ccccc12)NC(=O)OCc1ccccc1	none (no result: PG9 Ab binder, NR2E3 ag-1, GalR3 antag, NR2E3 ag-2)
N#Cc1c(-c2ccccc2Cl)cc(-c2ccccc2)nc1Br	NR1D1 modulator 31.9 | NR1D1 mod conf 21.9
CC(=O)c1ccc(NC(=O)c2ccc([N+](=O)[O-])o2)cc1	none (no result: NR2E3 ag-2)
O=C(NCc1ccc(F)cc1)C1CCCN(c2nc3ccsc3c(=O)s2)C1 (stereo unspecified)	NR1D1 modulator 20 | NR1D1 mod conf inactive
Cc1cc(NC(=O)COC(=O)C2CC(=O)N(c3ccc(Cl)cc3)C2)no1 (stereo unspecified)	NR1D1 modulator 22 | NR1D1 mod conf inactive
CC1CC(C)CN(CCCNS(=O)(=O)c2cc3c(cc2Br)CCN3C(=O)C2CC2)C1 (stereo unspecified)	none (no result: PG9 Ab binder, NR2E3 ag-1, GalR3 antag, NR2E3 ag-2)
Cc1ccc2nc(-c3ccc(NC(=O)CSc4nnc(Cc5cccs5)n4C)cc3)sc2c1	NR1D1 modulator 43.4 (no result: PG9 Ab binder, NR2E3 ag-1, GalR3 antag, NR2E3 ag-2) | NR1D1 mod conf 24.8
C=CCOc1ccc(/C(O)=C2\C(=O)C(=O)N(CCN(C)C)C2c2cccs2)cc1 (stereo unspecified)	NR1D1 modulator 29 | NR1D1 mod conf 35 | RORg DNA counter inactive
O=C1c2ccccc2NC(c2ccc(-c3cccc(F)c3)o2)N1O (stereo unspecified)	none
CCCCc1nc2sc3c(=O)n(N)cnc3c2c2c1CCCC2	none
CCN1C(=O)CS/C1=N\S(=O)(=O)c1ccc(Cl)cc1	none
COc1cccc(-n2c(O)c(C=NCc3ccccn3)c3ccccc3c2=O)c1	none
CN(C)C=Nc1ncc2c3ccccc3n(Cc3ccccc3)c2c1C#N	NR1D1 modulator 34.4 | NR1D1 mod conf 29.9
COc1ccc(-c2c[n+]3c(n2-c2ccccc2)CCCCC3)cc1	none
Cc1ccc(CNS(=O)(=O)c2ccc3c(c2)CCN3C(=O)C2CCC2)cc1	none
O=C(CSc1nnc(-c2cccs2)o1)c1ccc2c(c1)OCO2	NR1D1 modulator 115 (no result: PG9 Ab binder, NR2E3 ag-1, GalR3 antag, NR2E3 ag-2) | NR1D1 mod conf 134 | RORg DNA counter inactive
COc1cccc(/C=N/NC(=S)NC2CC3CC2C2C=CCC32)c1O (stereo unspecified)	none
COc1ccc(NC(=O)CCNC(=O)c2ccccc2)cc1S(N)(=O)=O	none
COC(=O)C[C@@H]1CC[C@@H]2[C@@H](COc3ccc(NC(=O)Nc4ccccc4)cc3C(=O)N2C)O1	none (no result: PG9 Ab binder, NR2E3 ag-1, GalR3 antag, NR2E3 ag-2)
c1ccc(OCc2nnc(SCc3nc4ccccc4[nH]3)n2-c2ccccc2)cc1	none (no result: PG9 Ab binder, NR2E3 ag-1, GalR3 antag, NR2E3 ag-2)

Assay outcomes from PubChem.
